Values joined by “and” are separate entries in the source; they are usually repeats but may differ in a detail not shown here. Identical values can stand only once. Like-named read-outs stand apart in the source and are kept apart here.
What was measured:
[1] = tested on: normal cells, such as HFL, PrEC, HMEC and HUVEC; conditions: unless its concentration exceeded 5–10 μM; cited from earlier work
[2] = tested on: human hepatoma carcinoma cell lines (HepG2); assay: MTS cytotoxicity assay, HepG2; assay type: cell-based
In short: (§1)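 Cells grown in DMEM or RPMI 1640 with 10% FBS and penicillin/streptomycin (37 °C, 5% CO2), seeded at 4000–6000 cells per mL, then after 24 h treated for 48 h with several concentrations (DMSO stock 100 mM). Medium replaced, MTS added for 3 h at 37 °C, A492 read. Inhibition % relative to untreated and blank; IC50 by curve fitting; at least three wells per concentration.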

[3] = tested on: 94 different cancer cell lines; conditions: read-out: IC50 values against 94 different cancer cell lines; in vitro; cited from earlier work
[4] = tested on: human cervical carcinoma cell line (HeLa); assay: MTS cytotoxicity assay, HeLa; assay type: cell-based
In short: as §1

[5] = tested on: human breast carcinoma cell line (MCF-7); assay: MTS cytotoxicity assay, MCF-7; assay type: cell-based
In short: as §1

[6] = tested on: BT20 cells; conditions: 200 mg kg^−1, i.p.; cited from earlier work
[7] = tested on: human tongue carcinoma cell line (SCC-15); assay: MTS cytotoxicity assay, SCC-15; assay type: cell-based
In short: as §1

[8] = tested on: Bel-7402, MCF-7 and MIA-PaCa cells; conditions: 250 mg kg^−1, i.p.; cited from earlier work
[9] = tested on: p53; assay: Western blotting, p53 expression in HeLa cells; assay type: cell-based, human; conditions: 25 nM, 50 nM and 100 nM, 48 h
In short: (§2)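 HeLa cells seeded at 1 × 10^5 cells per mL overnight, then given test compound (25, 50, 100 nM final) for 48 h. Lysed on ice 20 min; protein quantified by BCA. Equal protein run on SDS-PAGE and transferred to PVDF, then blocked in 5% nonfat milk. Primary antibodies (p53, Bcl-2, Bax, GAPDH loading) overnight at 4 °C; peroxidase secondary 2 h; chemiluminescent detection.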

[10] = tested on: Bax; assay: Western blotting, Bax expression in HeLa cells; assay type: cell-based, human; conditions: 25 nM, 50 nM and 100 nM, 48 h
In short: as §2

[11] = tested on: HeLa cells; assay: 7-AAD/annexin V flow cytometry apoptosis assay; assay type: cell-based, human; conditions: 100 nM
In short: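 HeLa cells seeded at 1 × 10^5 cells per mL, grown overnight, then exposed to test compound (25, 50 or 100 nM final) for 24, 36 or 48 h. Cells were washed in cold PBS, trypsinized, and stained with annexin V-FITC plus 7-AAD for 15 min at room temperature in the dark. Analysed by flow cytometry; apoptotic % = early (annexin V+) plus late (annexin V+/7-AAD+).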

[12] = tested on: Bcl-2; assay: Western blotting, Bcl-2 expression in HeLa cells; assay type: cell-based, human; conditions: 25 nM, 50 nM and 100 nM, 48 h
In short: as §2

[13] = tested on: human umbilical vein endothelial cells (HUVEC); assay: MTS cytotoxicity assay, HUVEC normal cells; assay type: cell-based; conditions: read-out: IC50 HUVEC, 48 h treatment
In short: as §1

[14] = tested on: HeLa cells; assay: Wound healing assay; assay type: cell-based, human; conditions: serum starved
In short: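 HeLa cells seeded at 2.5 × 10^5 cells per mL and grown to about 90% confluence; monolayer scratched with p10 tips, washed twice in PBS. Serum-free medium with test compound (25, 50, 100 nM final) or DMSO for 48 h. Gaps photographed at 0, 24, 48 h (10× magnification); healing rate from change in wound area; three independent experiments.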

[15] = Homo sapiens, HepG2, 48 h, read-out: IC50 HepG2, MTS, 48 h treatment
[16] = Homo sapiens, HeLa, 48 h, read-out: IC50 HeLa, MTS, 48 h treatment
[17] = Homo sapiens, MCF7, 48 h, read-out: IC50 MCF-7, MTS, 48 h treatment
[18] = Homo sapiens, SCC-15, 48 h, read-out: IC50 SCC-15, MTS, 48 h treatment

Row | Compound | IC50 [2, 15] [nM] | IC50 [4, 16] [nM] | IC50 [5, 17] [nM] | IC50 [7, 18] [nM] | also measured
1 | COc1cc(OC)c(/C=C/S(=O)(=O)Cc2ccc(OC)c(NCC(=O)O)c2)c(OC)c1 [Rigosertib, reference compound] | 108 ± 17 | 65 ± 5 | 22 ± 3 | 35 ± 3 | anti-proliferative effect on normal cells [1]: little or no anti-proliferative effect; IC50 [3]: 50 to 250 nM; tumor growth in mouse xenograft model [6]: remarkably inhibit tumor growth; tumor growth in mouse xenograft models [8]: significantly suppress tumor growth
2 | COc1ccc(CSc2ccc3ccccc3c2)cc1N [12e, 2-Methoxy-5-((naphthalen-2-ylthio)methyl)aniline] | 42600 ± 3810 | 4060 ± 316 | 17500 ± 2320 | 2210 ± 314 | –
3 | COc1ccc(CS(=O)(=O)c2ccc3ccccc3c2)cc1N [12b, 2-Methoxy-5-((naphthalen-2-ylsulfonyl)methyl)aniline] | 43 ± 7 | 30 ± 5 | 110 ± 14 | 28 ± 6 | –
4 | COc1ccc(C[S+]([O-])c2ccc3ccccc3c2)cc1N (stereo not shown) [12a, 2-Methoxy-5-((naphthalen-2-ylsulfinyl)methyl)aniline] | 434 ± 38 | 173 ± 31 | 681 ± 48 | 148 ± 27 | –
5 | COc1ccc(C[S+]([O-])c2ccc3cc(Br)ccc3c2)cc1N (stereo not shown) [12c, 5-(((6-Bromonaphthalen-2-yl)sulfinyl)methyl)-2-methoxyaniline] | 1310 ± 91 | 92 ± 9 | 858 ± 88 | 264 ± 27 | –
6 | COc1ccc(CS(=O)(=O)c2ccc3cc(Br)ccc3c2)cc1N [12d, 5-(((6-Bromonaphthalen-2-yl)sulfonyl)methyl)-2-methoxyaniline] | 402 ± 35 | 64 ± 5 | 95 ± 8 | 78 ± 2 | –
7 | COc1ccc(CS(=O)(=O)c2ccc3ccccc3c2)cc1NCC(=O)O [15b, (2-Methoxy-5-((naphthalen-2-ylsulfonyl)methyl)phenyl)glycine] | – | – | – | – | levels of the proapoptotic protein p53 [9]: increased significantly; IC50 ([2]; read-out: IC50 HepG2, MTS, 48 h treatment): 390 ± 13 nM; expression of proapoptotic protein Bax [10]: up-regulation; apoptotic values (early and late apoptotic states) ([11]; 24 h): 9.2%; apoptotic values (early and late apoptotic states) ([11]; 36 h): 30.2%; apoptotic values (early and late apoptotic states) ([11]; 48 h): 53.2%; IC50 ([4]; read-out: IC50 HeLa, MTS, 48 h treatment): 64 ± 5 nM; IC50 ([5]; read-out: IC50 MCF-7, MTS, 48 h treatment): 29 ± 1 nM; IC50 ([7]; read-out: IC50 SCC-15, MTS, 48 h treatment): 15 ± 2 nM; expression of antiapoptotic protein Bcl-2 [12]: down-regulation; IC50 [13]: 1060 ± 48 nM; Wound healing rate ([14]; 25 nM, 24 h, control 46.4): 20.0% and 20.0 ± 3.5 %; Wound healing rate ([14]; 25 nM, 48 h, control 70.8): 32.0% and 32.0 ± 6.1 %; Wound healing rate ([14]; 50 nM, 24 h, control 46.4): 13.2 ± 2.2 %; Wound healing rate ([14]; 50 nM, 48 h, control 70.8): 15.5 ± 3.4 %; Wound healing rate ([14]; 100 nM, 24 h, control 46.4): 3.9% and 3.9 ± 3.0 %; Wound healing rate ([14]; 100 nM, 48 h, control 70.8): 4.4% and 4.4 ± 2.7 %
8 | COc1ccc(C[S+]([O-])c2ccc3ccccc3c2)cc1NCC(=O)O (stereo not shown) [15a, (2-Methoxy-5-((naphthalen-2-ylsulfinyl)methyl)phenyl)glycine] | 5080 ± 318 | 230 ± 4 | 2030 ± 73 | 722 ± 29 | –

— PMC9043816 (RSC Advances, 2021)
